From ChEMBL document CHEMBL4513216, “Probing the Open Global Health Chemical Diversity Library for Multistage-Active Starting Points for Next-Generation Antimalarials” (ACS Infect Dis, 2020)

Test: Toxicity liver stage against HepG2, at 10uM
Format: cell-based
Set-up: test concentration 10 uM, cell line HepG2-A16-CD81EGFP
Conditions: human, HepG2-A16-CD81EGFP cells; read-out: INHIBITION
How it was run: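 Uninfected HepG2-A16-CD81EGFP cells, 3 × 10^3 per well, 1536-well, plated on prespotted compound at 10 μM final, parasite-free screening media added to match infected plates; puromycin 10 μM positive, DMSO 0.5% negative; run in parallel with 48 h PbLuc assay at 37 °C, 5% CO2; viability by CellTiter-Glo luminescence, normalized to controls.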

Structure (SMILES) | cytotoxicity at 10 µM [%]
CN(Cc1ccccc1)CC(O)Cn1cnc2ccsc2c1=O (configuration not stated) | -2.89
CC(C)N(C)Cc1cncc2c1CCN(CC1CC1)C2 | -102
Cc1ccnn1CCNC(=O)c1cnc(N(C)C)nc1 | 2.24
CN(CC(=O)NC1CC1)S(=O)(=O)c1ccc(F)cc1Cl | -8.06
COc1ccc2cc(CN(C)CCN3CCCCC3=O)c(=O)[nH]c2c1 | 0.363
O=C(c1cscn1)N1CCC2(CCN(Cc3cccs3)CC2)C1 | 3.91
Cc1ccc(N2CCC3(CN(Cc4ccncc4)CCC3(F)F)C2)nn1 (configuration not stated) | 28.6
NC(=O)C1CCCN1Cc1ccccc1NC(=O)CC(F)(F)F (configuration not stated) | 13.1
Cc1cc(NCC(=O)NCC(F)(F)F)nc(-c2ccncc2)n1 | 6.45
CCc1oc(C(=O)NC(C)Cc2cnccn2)cc1CN1CCCC1 (configuration not stated) | -5.28
Cc1cnn(CCC(=O)NC2CCc3nc(C)cn3C2)c1 (configuration not stated) | 0.132
CN(CCCOc1ccccc1Cl)C(=O)CN1CCNC1=O | -0.2
O=C(c1sccc1C1CC1)N1CCN(Cc2cscn2)CC1 | 1.97
Cn1ccc(C(=O)N2CCC3(CCC(=O)N(C4CCCC4)C3)CC2)n1 | -6.19
Cc1noc(CNC(=O)C2CSCCC(=O)N2)n1 (configuration not stated) | 2.42
COCC1COCCC12CCN(C(=O)CCc1ccccc1C)CC2 (configuration not stated) | -1.52
CN(CC(=O)Nc1ccncc1)CC1CCCN1c1cccnn1 (configuration not stated) | -2.01
O=C(NCc1cccc(F)c1)Nc1ccn(CCN2CCOCC2)n1 | -8.45
CC(C)[C@@H]1CN(Cc2cnc(C3CCCCC3)nc2)C[C@H]1C(=O)O | -6.46
c1ccc(OCCCNCc2cccs2)nc1 | -0.336
CCc1nnc(CN2CCCC2Cn2cc(C)cn2)o1 (configuration not stated) | -6.64
Cn1cc(CCCNS(=O)(=O)N2CCCC2c2ccco2)cn1 (configuration not stated) | 9.38
O=C(NCCNc1ncccn1)c1scnc1Cl | -3.11

Structure (SMILES) | cytotoxicity at 10 µM [%]
Cc1cnn(C2CCCN(C(=O)CCc3c(C)noc3C)C2)c1 (configuration not stated) | -17.2
COCCCNC(=O)CN(C)C(=O)CN(C)c1ccc(C#N)cn1 | -6.08
Cc1ccc(NC(=O)C2=CN=S=N2)cc1 | 3.51
NC1(c2nc(-c3cccs3)cc(=O)[nH]2)CCCC1 | 4.19
O=C1NCCCCC1NS(=O)(=O)N1CCCCCC1 (configuration not stated) | 4.15
COc1cc(N2CC[C@@H](OC)[C@@H]2Cc2ccccc2)ncn1 | -138
Cc1cccc(S(=O)(=O)NCc2cccc(CS(C)(=O)=O)c2)c1 | -18.4
Clc1ccccc1CN1CCc2nc(C3CCCCN3)ncc2C1 (configuration not stated) | -3.12
CCNc1ncc(C(=O)NCCc2csc(-c3ncccn3)n2)cn1 | 19.9
Cc1ccc(S(=O)(=O)NC(=O)C2(c3ccccc3)CCC2)c(C)c1 | 13.5
CC(C)CCNC(=O)c1cccnc1Oc1cccnc1 | -0.379
Cc1cc(S(=O)(=O)N2CC[C@@H](O)C2)c(Cl)cc1F | -8.59
COc1ccc2nc(CNC(=O)C3CC4(CCNCC4)CN3C)[nH]c2c1 (configuration not stated) | 0.488
CCS(=O)(=O)c1ccccc1C(=O)NCc1ccnc(N(C)C)c1 | -3.92
Cc1ccccc1C(=O)NCC(O)c1ccc(F)c(F)c1 (configuration not stated) | -10.1
CS(=O)(=O)c1cccc(Cl)c1C(=O)NCCN1C(=O)CCC1=O | -1.19
COc1ccc(-n2cnnc2SCC(C)(C)O)cn1 | 13.5
COCCN1C[C@H]2CN(C(=O)NC(C)C)CCN2C1=O | 2.6
Cc1ccc(S(=O)(=O)N2C[C@H]3C[C@H](NC(=O)c4ccn(C)n4)[C@H]3C2)cc1 | -1.11
CCc1cn[nH]c1C1CCCN(C(=O)c2cnc(NC(C)C)nc2)C1 (configuration not stated) | -13.2
CC(C)CC(C)NC1CCN(c2cccc(-c3cscn3)c2)CC1 (configuration not stated) | -56.8
Cc1ccc(NC2CCN(C(=O)c3cc(C(N)=O)cs3)CC2)nn1 | 2.94
CC(C)C(=O)N1CCC(C)(c2cc[nH]n2)CC1 | 1.96

Structure (SMILES) | cytotoxicity at 10 µM [%]
O=C(NCC1CCCOC1)c1ccc(-c2cccs2)[nH]c1=O (configuration not stated) | -3.67
CC(NC(=O)NCCC1=CCCCC1)c1nncn1C (configuration not stated) | -11.7
CCOCc1cnc2n1CCN(C(=O)c1cccc3c1OCCO3)C2C (configuration not stated) | -98.2
CCCNC(=O)c1ccc(S(=O)(=O)NCC2(COC)CCCC2)cc1 | -31.2
CS(=O)(=O)c1ccc(CNC(=O)Nc2cn[nH]c2)cc1 | -1.88
COc1cc(-n2cc(CCO)cn2)ccc1NC(C)=O | 9.81
O=C(c1cccnc1)N1CCN2C(=O)N(Cc3ccc(F)cc3)C[C@H]2C1 | -0.756
Cc1ccsc1CN(C)C(=O)c1ccc(N2CCOCC2)c(F)c1 | 11.1
CC1CN(C(=O)c2cc(=O)[nH]c3ccc(F)cc23)CCO1 (configuration not stated) | 19.3
CS(=O)(=O)N1CCc2sc(C(=O)NCCc3ccccn3)cc21 | -0.464
Cn1cc(CN2CCN(Cc3nccn3C)CC2)cn1 | 15.5
CCc1cc(CN(C)C(=O)CN2CC(c3ccccc3)CC2=O)on1 (configuration not stated) | -4.81
CCCNCc1ccc(OCc2ccc3c(c2)OCCO3)cc1 | 3.49
O=C(NC1CC1)C1(Cc2ccccc2-c2ccncc2)CCOCC1 | -3.83
CCCc1nc(C)c(C(=O)NCCN2CCCCC2)s1 | -0.906
Cn1ccnc1CNC(=O)N(CCCO)C1CCc2ccccc21 (configuration not stated) | -11.6
O=C(c1cnccn1)N1CCc2ncnc(-c3cccnc3)c2CC1 | -3.8
COc1ccccc1CCNC(=O)C1CCC(Cn2cnnn2)CC1 (configuration not stated) | 1.61
CC(C)(C)N1CC(c2ncc(-c3ccc4c(c3)OCCO4)[nH]2)CC1=O (configuration not stated) | 6.19
COc1ccc(S(=O)(=O)N2CCCC3(CCCN3S(C)(=O)=O)C2)cc1 (configuration not stated) | -0.908
CC(=O)N1CCO[C@@H]2CN(S(=O)(=O)C3CC3)CC[C@@H]2C1 | -112
CC(C)c1nnc2n1CCN(Cc1ncc(-c3ccccc3)o1)C2 | -12.8
Cc1cc(C)n(CC2CCCN2C(=O)Cc2c(C)nn(C)c2C)n1 (configuration not stated) | -13.8

Structure (SMILES) | cytotoxicity at 10 µM [%]
CNC(=O)c1ccc(C2CN(Cc3ccc(F)cc3)CCO2)nc1 (configuration not stated) | -0.378
CN(C)CCN1CCCC12CCN(C(=O)c1ccoc1)CC2 | -1.83
CN1CCCC(c2cccc(-c3cccc(C(F)(F)F)c3)n2)C1 (configuration not stated) | -6.47
Cc1noc(O)c1Cc1ccc2ccccc2c1 | -8.94
CCS(=O)(=O)N(C)C1CCN(Cn2ccc(-c3ccc(F)cc3)n2)CC1 | 1.95
CC(C)N(C)[C@@H]1CCN(c2ncccn2)[C@H]1Cc1ccncc1 | -3.42
CCOc1ccccc1C(N)CC(C)C (configuration not stated) | -0.857
CS(=O)(=O)Cc1ccc(Cl)cc1NCc1cccc(F)c1F | 9.2
c1cc(N2CCC(CN3CCOCC3)CC2)c2sccc2n1 | 10.8
Cc1ccc(-n2c(C)nnc2SCC(O)COCc2ccco2)cc1 (configuration not stated) | -11.6
COc1ncccc1NC(=O)C1CC1 | -19.2
O=c1oc(-c2ccc(F)cc2)nn1CCc1ccccn1 | -5.65
CC(C)CN1CCC2(CCCNC2)C1=O (configuration not stated) | -0.184
Cc1ccccc1CNc1ccc(S(N)(=O)=O)c(C(F)(F)F)c1 | 22.2
O=C1CCC2(CCCN(C(=O)c3ccc[nH]3)C2)CN1Cc1cccnc1 (configuration not stated) | 9.88
CCC1c2ccsc2CCN1C(=O)NCc1ccccn1 (configuration not stated) | -4.51
Cc1cc(CS(=O)(=O)N(C)C(C)c2ccc(Cl)cc2)on1 (configuration not stated) | 9.72
CCc1ncnc2c1CCN(C(=O)N1CCCC1)CC2 | 5.46
CC1CCc2c(c3ccccc3[nH]c2=O)O1 (configuration not stated) | -8.41
Cc1ncnc(NCc2cc3n(n2)CCCN(S(C)(=O)=O)C3)c1C | -8.42
CN1CCC(Oc2ccc(-n3ccnc3-c3ccncc3)cc2)CC1 | -3.05
Cc1ccc(C)c(C(O)Cn2cc(Cl)c(=O)[nH]c2=O)c1 (configuration not stated) | -6.81
N#Cc1ccc(NC(=O)C2CSCN2)cc1 (configuration not stated) | 2.62

Structure (SMILES) | cytotoxicity at 10 µM [%]
COCc1nnc(C(=O)N(C)Cc2ccc(OC)cc2)o1 | -0.164
Cc1ccccc1-c1noc(-c2ccc(N(C)C3CCOCC3)nc2)n1 | 2.65
Cc1cc(NC(=O)N(C)CCN2CCN(c3ccccc3)CC2)on1 | 4.79
c1cc2cc[nH]c2c(CC2CN(Cc3cscn3)C2)n1 | 13.8
COC(=O)c1cc(C)nc(N2CCN(Cc3cc(C(C)C)no3)CC2)n1 | 3.29
COCC(=O)N1C[C@@H](c2cccc(F)c2)[C@H]2[C@H]1CCCCCN2C(C)=O | 4.22
O=C(Nc1ccc(F)cc1)NC1(CCO)CCOCC1 | 22.3
CC(C)CN(C(=O)COc1ccc(C(N)=O)cc1)C1CCN(C)CC1 | -3.24
CCn1ccc(-c2cc(NCCCOc3ccccc3C)nc(C)n2)n1 | -5.28
CC(NC(=O)Nc1ccc(S(C)(=O)=O)cc1)c1ccc2c(c1)CC(=O)N2 (configuration not stated) | 0.0793
CN1CCO[C@@H]2CN(C(=O)COc3cccc(Cl)c3)C[C@@H]2C1 | -9.58
CN(C)C(=O)CN1C[C@H]2CC[C@@H](C1)N(Cc1ccccc1C#N)C2 | -0.898
O=C(c1cncnc1)N1CCCC(c2nccs2)C1 (configuration not stated) | 6.55
COc1ccc(CN2CCN(C(C)=O)CC3(CC(=O)N(C)C3)C2)cc1 (configuration not stated) | 9.74
CCc1ncc2c(n1)CN(C(C)C(=O)N1CCOCC1)CC2 (configuration not stated) | -8.52
CCS(=O)(=O)N1C[C@@H](c2cc(O)nc(C)n2)[C@H](c2ccccc2F)C1 | 7.17
Cc1ccc(CSc2ncc(Br)c(C(=O)O)n2)cc1 | -2.3
Cc1ccc(CNC(C)c2nnc3n2CCCC3)o1 (configuration not stated) | -7.17
COCC(=O)N1CCc2cccc(S(=O)(=O)N3CCN(C)CC3)c2C1 | 5.07
COc1cccc(CNCCc2cccc(C(N)=O)c2)c1 | 9.83
